How the values were obtained:
Autotaxin [1] = target: T1, Autotaxin (Homo sapiens, UniProt Q13822); experiment: Inhibition of glycosylated human ATX using LPC 16:0 as substrate after 30 mins by luminescence assay
Outline: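 Started with 150 µM LPC 16:0 solution, 30 min at 37°C. Stopped with EGTA and choline detected by choline oxidase/HRP/TOOS/4-aminoantipyrine; read after 30 min at room temperature.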

Autotaxin [2] = target: T1, Autotaxin; experiment: Inhibition of glycosylated human ATX using FS-3 as substrate preincubated for 30 mins followed by substrate addition measured after 30 mins by fluorescence assay
Outline: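 Fivefold compound dilutions from a 20 µM top. Started with 0.75 µM FS-3 solution; fluorescence (ex 485, em 520 nm) read after 30 min at room temperature. SD where replicated at least twice.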

Autotaxin [3] = target: Autotaxin (Rattus norvegicus, UniProt Q64610); experiment: Inhibition of ATX in rat plasma assessed as reduction in plasma lysophosphatidic acid 18:2 levels after 2 hrs by LC-MS/MS method
Outline: (§1)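 Rat plasma thawed on ice and incubated with a compound dose range for 2 h at 37°C. Methanol precipitation with LPA 17:0 internal standard, isocratic C18 LC-MS/MS, LPA 18:2/LPA 17:0 peak-area ratio. % reduction = 100 − (ratio/control ratio × 100). Some compounds were tested only at 0.5, 5 and 50 µM (n = 3).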

[4] = Half life in Sprague-Dawley rat at 1 mg/kg, iv; assay type: ADME, organism-based; conditions: in vivo
Outline: (§2)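 PK from single 1 mg/kg iv and 5 mg/kg po doses (n = 3); mice sampled compositely as a group of six. Plasma drug by LC-MS/MS against an eight-level calibration curve with QCs, LLOQ 4 ng/mL. Parameters by noncompartmental analysis of averaged plasma concentrations; CV% reported for rats.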

[5] = Half life in mouse at 1 mg/kg, iv; assay type: ADME, organism-based; conditions: in vivo; outline: as §2
[6] = Volume of distribution at steady state in mouse at 1 mg/kg, iv; assay type: ADME, organism-based; conditions: in vivo, read-out: Vdss; outline: as §2
[7] = Volume of distribution at steady state in Sprague-Dawley rat at 1 mg/kg, iv; assay type: ADME, organism-based; conditions: in vivo, read-out: Vdss; outline: as §2
[8] = Plasma concentration in Sprague-Dawley rat at 5 mg/kg, po measured after 0.5 hrs by LC-MS/MS method; assay type: ADME, organism-based
Outline: (§3)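 Fasted male Sprague Dawley rats dosed orally at 5 mg/kg in 10% hydroxypropyl-β-cyclodextrin (pH 3, citric acid); jugular catheter blood into Li-heparin at 0.5, 1, 3 h. Plasma level by LC-MS/MS against an eight-level calibration curve with QCs, LLOQ 4 ng/mL; mean of 3 animals.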

[9] = Plasma concentration in Sprague-Dawley rat at 5 mg/kg, po measured after 1 hr by LC-MS/MS method; assay type: ADME, organism-based; outline: as §3
[10] = Plasma concentration in Sprague-Dawley rat at 5 mg/kg, po measured after 3 hrs by LC-MS/MS method; assay type: ADME, organism-based; outline: as §3
Rattus norvegicus [11] = experiment: In vivo inhibition of ATX in Sprague-Dawley rat plasma assessed as reduction in plasma lysophosphatidic acid 18:2 levels at 5 mg/kg, po measured after 0.5 hrs by LC-MS/MS method; assay type: functional
Outline: (§4)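 Fasted male Sprague Dawley rats given 5 mg/kg orally in 10% hydroxypropyl-β-cyclodextrin, pH 3 with citric acid. Jugular catheter blood taken into Li-heparin at 0.5, 1 and 3 h. Methanol precipitation with LPA 17:0 internal standard, isocratic C18 LC-MS/MS, peak-area ratio of LPA 18:2 to LPA 17:0 with no calibration curve. % reduction against the vehicle group mean at the same time; 3 animals.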

Rattus norvegicus [12] = experiment: In vivo inhibition of ATX in Sprague-Dawley rat plasma assessed as reduction in plasma lysophosphatidic acid 18:2 levels at 5 mg/kg, po measured after 1 hr by LC-MS/MS method; assay type: functional; outline: as §4
Rattus norvegicus [13] = experiment: In vivo inhibition of ATX in Sprague-Dawley rat plasma assessed as reduction in plasma lysophosphatidic acid 18:2 levels at 5 mg/kg, po measured after 3 hrs by LC-MS/MS method; assay type: functional; outline: as §4
[14] = Protein binding in Sprague-Dawley rat plasma; assay type: ADME, cell-free; conditions: read-out: PPB
[15] = Clearance in Sprague-Dawley rat at 1 mg/kg, iv; assay type: ADME, organism-based; conditions: in vivo; outline: as §2
[16] = Oral bioavailability in Sprague-Dawley rat at 5 mg/kg; assay type: ADME, organism-based; conditions: in vivo; outline: as §2
[17] = target: Autotaxin (Rattus norvegicus) (UniProt Q64610); experiment: Inhibition of ATX in rat plasma assessed as reduction in plasma lysophosphatidic acid 18:2 levels at 0.5 to 50 uM after 2 hrs by LC-MS/MS method relative to control; outline: as §1
[18] = target: Autotaxin (Rattus norvegicus) (UniProt Q64610); conditions: 0.5 uM
[19] = target: Autotaxin (Rattus norvegicus) (UniProt Q64610); conditions: 5 uM
[20] = target: Autotaxin (Rattus norvegicus) (UniProt Q64610); conditions: 50 uM

Row | IC50 (Autotaxin [1]) [nM] | SMILES | other results
1 | 2020 | CCc1nc2ccc(C3CCN(S(C)(=O)=O)CC3)cn2c1N(C)c1nc(-c2ccc(F)cc2F)cs1 | –
2 | 1000 | CCc1nc2ccc(C3CCN(S(C)(=O)=O)CC3)cn2c1N(C)c1nc(-c2ccc(C(F)(F)F)cc2)cs1 | –
3 | 804 | CCc1nc2ccc(C3CCN(S(C)(=O)=O)CC3)cn2c1N(C)c1nc2c(s1)Cc1ccc(F)cc1-2 | –
4 | 533 | CCc1nc2ccc(C3CCN(S(C)(=O)=O)CC3)cn2c1N(C)c1nc(-c2ccc(F)cc2C)cs1 | –
5 | 1900 | CCc1nc2ccc(C3CCN(S(C)(=O)=O)CC3)cn2c1N(C)c1nc(-c2ccc(F)c(F)c2)cs1 | –
6 | 710 | CCc1nc2ccc(C3CCN(S(C)(=O)=O)CC3)cn2c1N(C)c1nc(-c2ccc(F)cc2)cs1 | IC50 (Autotaxin [3]): 1030 nM
7 | 4250 | CCc1nc2ccc(C3CCN(S(C)(=O)=O)CC3)cn2c1N(C)c1nc(-c2cc(F)cc(F)c2)cs1 | –
8 | 1410 | CCc1nc2ccc(C3CCN(S(C)(=O)=O)CC3)cn2c1N(C)c1nc(-c2ccc(F)cc2)c(C(N)=O)s1 | –
9 | 1210 | CCc1nc2ccc(C3CCN(S(C)(=O)=O)CC3)cn2c1N(C)c1nc2c(s1)Cc1cc(F)ccc1-2 | –
10 | 7610 | CCc1nc2ccc(C3CCN(S(C)(=O)=O)CC3)cn2c1N(C)c1nc(-c2ccc(C(C)(C)C)cc2)cs1 | –
11 | 126 | CCc1nc2ccc(C3CCN(S(C)(=O)=O)CC3)cn2c1N(C)c1nc(-c2ccc(F)cc2C#N)cs1 | –
12 | 2270 | CCc1nc2ccc(C3CCN(S(C)(=O)=O)CC3)cn2c1N(C)c1nc(-c2ccc(F)cc2)c(C)s1 | –
13 | 1680 | CCc1nc2ccc(C3CCN(S(C)(=O)=O)CC3)cn2c1N(C)c1nc(-c2ccc(OC)cc2)cs1 | –
14 | > 10000 | CCc1nc2ccc(C3CCN(S(C)(=O)=O)CC3)cn2c1N(C)c1nc2ccccc2s1 | –
15 | > 10000 | CCc1nc2ccc(C3CCN(S(C)(=O)=O)CC3)cn2c1N(C)c1nc(-c2ccc(F)cc2)c(C(=O)O)s1 | –
16 | 493 | CCc1nc2ccc(C3CCN(S(C)(=O)=O)CC3)cn2c1N(C)c1nc(-c2ccc(Cl)nc2)cs1 | –
17 | 138 | CCc1nc2ccc(C3CCN(S(C)(=O)=O)CC3)cn2c1N(C)c1nc(-c2ccc(F)cc2)c(C#N)s1 | –

More lines, now with the values behind:

Row | SMILES | IC50 (Autotaxin [1]) [nM] | other results
18 | CCc1nc2ccc(N3CCN(CCO)CC3)cn2c1N(C)c1nc(-c2ccc(F)cc2)cs1 | 2360 | IC50 (Autotaxin [2]): 12 nM; IC50 (Autotaxin [3]): 6080 nM
19 | CCc1nc2ccc(C3CCN(CC(=O)N4CC(O)C4)CC3)cn2c1N(C)c1nc(-c2ccc(F)cc2)c(C#N)s1 | – | half-life [4]: 2.1 h; half-life [5]: 2 h; Vd [6]: 1.7 L/kg; Vd [7]: 8.3 L/kg; concentration at 0.5 h [8]: 67 nM; concentration at 1 h [9]: 34 nM; concentration at 3 h [10]: 58 nM; inhibition in vivo at 5 mg/kg (Rattus norvegicus [11]): 74%; inhibition in vivo at 5 mg/kg (Rattus norvegicus [12]): 82%; inhibition in vivo at 5 mg/kg (Rattus norvegicus [13]): 97%; fraction unbound [14]: < 0.01
20 | CCc1nc2ccc(C3CCN(CC(=O)NC4CC4)CC3)cn2c1N(C)c1nc(-c2ccc(F)cc2)cs1 | 1610 | –
21 | CCc1nc2ccc(C3CCN(S(C)(=O)=O)CC3)cn2c1N(C)c1nc(C2CCCCC2)cs1 | 1900 | –
22 | CCc1nc2ccc(C(=O)NCCO)cn2c1N(C)c1nc(-c2ccc(Cl)cc2)cs1 | > 10000 | IC50 (Autotaxin [2]): 122 nM; IC50 (Autotaxin [3]): > 50000 nM; clearance [15]: 2.5 mL/min/kg; bioavailability [16]: 39%; inhibition [17]: < 50%
23 | CCc1nc2ccc(N3CCN(Cc4cnc[nH]4)CC3)cn2c1N(C)c1nc(-c2ccc(F)cc2)cs1 | 771 | IC50 (Autotaxin [3]): 4100 nM
24 | CCc1nc2ccc(-c3cccnc3)cn2c1N(C)c1nc(-c2ccc(F)cc2)cs1 | > 10000 | IC50 (Autotaxin [2]): 2 nM; IC50 (Autotaxin [3]): > 50000 nM; inhibition [17]: < 50%
25 | CCc1nc2ccc(N3CCN(Cc4ncon4)CC3)cn2c1N(C)c1nc(-c2ccc(F)cc2)cs1 | 1710 | –
26 | CCc1nc2ccc(C3CCN(CC(N)=O)CC3)cn2c1N(C)c1nc(-c2ccc(F)cc2)cs1 | 2370 | –
27 | CCc1nc2ccc(N3CCN(CC(=O)N4CCOCC4)CC3)cn2c1N(C)c1nc(-c2ccc(F)cc2)cs1 | 231 | –
28 | CCOC(=O)N1CCC(NCc2ccc3nc(CC)c(N(C)c4nc(-c5ccc(Cl)cc5)cs4)n3c2)CC1 | 1210 | IC50 (Autotaxin [2]): 9 nM; IC50 (Autotaxin [3]): < 5000 nM; inhibition [18]: 7%; inhibition [19]: 67%; inhibition [20]: 100%
29 | CCc1nc2ccc(C3CCN(CC(=O)N(C)C)CC3)cn2c1N(C)c1nc(-c2ccc(F)cc2)cs1 | 261 | IC50 (Autotaxin [3]): 476 nM
30 | CCc1nc2ccc(N3CCOCC3)cn2c1N(C)c1nc(-c2ccc(F)cc2)cs1 | 6800 | IC50 (Autotaxin [2]): 8 nM; IC50 (Autotaxin [3]): > 50000 nM; inhibition [17]: < 50%
31 | CCOC(=O)CN1CCC(c2ccc3nc(CC)c(N(C)c4nc(-c5ccc(F)cc5)cs4)n3c2)CC1 | 480 | –
32 | CCc1nc2ccc(N3CCN(CC(=O)O)CC3)cn2c1N(C)c1nc(-c2ccc(F)cc2)cs1 | 9160 | –
33 | CCc1nc2ccc(N3CCN(Cc4ncco4)CC3)cn2c1N(C)c1nc(-c2ccc(F)cc2)cs1 | 1520 | –
34 | CCOC(=O)CN1CCN(c2ccc3nc(CC)c(N(C)c4nc(-c5ccc(F)cc5)cs4)n3c2)CC1 | 280 | –
35 | CCc1nc2ccc(C3CCN(S(=O)(=O)CCCN(C)C)CC3)cn2c1N(C)c1nc(-c2ccc(F)cc2)cs1 | 357 | –
36 | CCc1nc2ccc(N3CCN(Cc4ncc[nH]4)CC3)cn2c1N(C)c1nc(-c2ccc(F)cc2)cs1 | > 4100 | –
37 | CCOC(=O)N1CCC(NC(=O)c2ccc3nc(CC)c(N(C)c4nc(-c5ccc(Cl)cc5)cs4)n3c2)CC1 | 6560 | IC50 (Autotaxin [2]): 5 nM; IC50 (Autotaxin [3]): 12600 nM
38 | CCc1nc2ccc(C3CCN(CC(=O)N4CCCC4)CC3)cn2c1N(C)c1nc(-c2ccc(F)cc2)cs1 | 86 | IC50 (Autotaxin [3]): 115 nM
